Reference: ChEMBL document CHEMBL1153722, “Design, synthesis, and characterization of peptide-based rab geranylgeranyl transferase inhibitors” (J Med Chem, 2009)
Peptide text beside a SMILES is read from it. * marks the point of attachment. Hydrocinnamoyl = O=C(CCc1ccccc1)*; Undecanoyl = CCCCCCCCCCC(=O)*; Cbz = O=C(OCc1ccccc1)*; NHBn = c1ccc(CN*)cc1; NHPh = c1ccc(N*)cc1

organism: Rattus norvegicus; experiment: Inhibition of rat recombinant Rab geranylgeranyltransferase at 100 uM in presence of canine Rab7 and rat REP1 NBD-FPP based continuous fluorimetric assay
Outline: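 Continuous fluorometric assay in 96/384-well format: 3 μM Rab7, 3 μM REP1, 9 μM NBD-FPP and 400 nM RabGGTase, with or without inhibitor. […] IC50 was calculated from three independent measurements.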

Structure (SMILES) | inhibition [%]
COC(=O)[C@H](CCC(N)=O)NC(=O)[C@H](Cc1ccccc1)NC(=O)CNC(=O)CCc1ccccc1 (Hydrocinnamoyl-Gly-Phe-Gln-OMe) | 92
CON(C)C(=O)[C@H](CC(C)C)NC(=O)[C@H](CO)NC(=O)[C@H](Cc1ccccc1)NC(=O)/C=C/c1ccc(F)cc1 | 71
COC(=O)[C@H](CCC(N)=O)NC(=O)[C@H](Cc1ccccc1)NC(=O)[C@@H](NC(=O)/C=C/c1ccccc1)[C@@H](C)O | 92
NCCOC(=O)[C@H](Cc1ccc(O)cc1)NC(=O)CNC(=O)[C@H](Cc1c[nH]cn1)NC(=O)OCc1ccccc1 | 101
CCCCCCCCCCC(=O)N[C@@H](Cc1c[nH]cn1)C(=O)N[C@@H](Cc1ccccc1)C(=O)N[C@@H](Cc1ccc(O)cc1)C(=O)O (Undecanoyl-His-Phe-Tyr-OH) | 70
O=C(CCc1ccccc1)N[C@@H](CO)C(=O)NCC(=O)N[C@@H](CO)C(=O)NCc1ccccc1 (Hydrocinnamoyl-Ser-Gly-Ser-NHBn) | 90
O=C(CNC(=O)[C@H](Cc1cn(C(c2ccccc2)(c2ccccc2)c2ccccc2)cn1)NC(=O)c1coc(-c2ccccc2)n1)N[C@@H](Cc1c[nH]c2ccccc12)C(=O)O | 74
CCCCCCCCCCCC(=O)N[C@@H](Cc1ccc(O)cc1)C(=O)N[C@@H](Cc1c[nH]cn1)C(=O)N[C@@H](Cc1c[nH]cn1)C(=O)N(C)CCc1ccccn1 | 54
COC(=O)[C@H](CC(C)C)NC(=O)[C@H](COC(C)(C)C)NC(=O)[C@H](Cc1ccccc1)NC(=O)/C=C/c1ccc(F)cc1 | 57
COC(=O)[C@H](CCC(N)=O)NC(=O)[C@H](NC(=O)[C@H]1CCCN1C(=O)c1ccc([N+](=O)[O-])c(NC(C)=O)c1)C(C)C | 98
C[C@H](NC(=O)[C@@H](NC(=O)c1ccc(-c2ccccc2)cc1)[C@@H](C)O)C(=O)N[C@@H](CCC(N)=O)C(=O)Nc1nccs1 | 108
Nc1ccccc1NC(=O)[C@H](Cc1ccc(O)cc1)NC(=O)CCNC(=O)[C@H](Cc1c[nH]cn1)NC(=O)OCc1ccccc1 | 80
COC(=O)[C@H](CO)NC(=O)CNC(=O)[C@H](Cc1ccccc1)NC(=O)C1COC(c2ccccc2)=N1 (some centres undefined) | 136
CC(C)C[C@H](NC(=O)[C@H](COC(C)(C)C)NC(=O)[C@H](Cc1ccccc1)NC(=O)/C=C/c1ccc(F)cc1)C(N)=O | 83
CC(=O)Nc1cc(C(=O)N2CCC[C@H]2C(=O)N[C@@H](C(=O)N[C@@H](CCC(=O)O)C(=O)NC2CCCCC2)C(C)C)ccc1[N+](=O)[O-] | 117
O=C(CNC(=O)[C@@H]1CCCN1C(=O)/C=C/c1ccccc1)N[C@@H](Cc1ccccc1)C(=O)O | 71
CCCCCCCCCCCCCCCC(=O)N[C@@H](Cc1ccc(O)cc1)C(=O)N[C@@H](Cc1ccc(O)cc1)C(=O)N[C@@H](Cc1ccc(O)cc1)C(=O)Nc1nccs1 | 83
CCCCCCCCCCC(=O)N[C@@H](Cc1ccc(O)cc1)C(=O)N[C@@H](Cc1c[nH]cn1)C(=O)N[C@@H](Cc1ccc(O)cc1)C(N)=O (Undecanoyl-Tyr-His-Tyr-NH2) | 83
O=C(CCc1ccc(F)cc1)N[C@@H](Cc1ccc(O)cc1)C(=O)NCC(=O)N[C@@H](Cc1ccc(O)cc1)C(=O)Nc1ccc(F)cc1 | 80
O=C(/C=C/c1ccc(F)cc1)N[C@@H](CO)C(=O)N[C@@H](Cc1ccccc1)C(=O)N[C@@H](CO)C(=O)Nc1ccc(F)cc1F | 92

Structure (SMILES) | inhibition [%]
CCCCCCCCCCCOc1ccc(C(=O)N[C@@H](Cc2c[nH]cn2)C(=O)N[C@@H](Cc2ccc(O)cc2)C(=O)N[C@@H](Cc2ccccc2)C(=O)NC2CCCCC2)cc1 | 56
O=C(CCc1ccccc1)N[C@@H](CO)C(=O)N[C@@H](Cc1ccccc1)C(=O)N[C@@H](CO)C(=O)NC1CCCCC1 | 90
CCCCCc1ccc(CCC(=O)N[C@H](Cc2cnc[nH]2)C(=O)N[C@@H](Cc2ccc(O)cc2)C(=O)N[C@@H](Cc2ccccc2)C(=O)O)cc1 | 10
CCCCCCCCCCCCCCCC(=O)N[C@@H](Cc1ccc(O)cc1)C(=O)N[C@@H](Cc1ccc(O)cc1)C(=O)N[C@@H](Cc1ccc(O)cc1)C(=O)Nc1ccc(F)cc1F | 82
C[C@@H](O)[C@H](NC(=O)C(Br)C(Br)c1ccccc1)C(=O)N[C@@H](Cc1ccccc1)C(=O)N[C@@H](CCC(N)=O)C(=O)Nc1cccc(Br)n1 (some centres undefined) | 113
O=C(N[C@@H](Cc1c[nH]cn1)C(=O)N[C@@H](Cc1ccc(O)cc1)C(=O)N[C@@H](Cc1ccccc1)C(=O)O)OCc1ccccc1OCc1ccccc1 | 15
O=C(CNC(=O)[C@H](Cc1ccc(O)cc1)NC(=O)c1ccc(F)cc1)N[C@@H](Cc1ccc(O)cc1)C(=O)NC1CCCCC1 | 74
CCCCCCCCCCCOc1ccc(C(=O)N[C@@H](Cc2ccc(O)cc2)C(=O)N[C@@H](Cc2ccc(O)cc2)C(=O)N[C@@H](Cc2ccc(O)cc2)C(=O)OC)cc1 | 102
O=C(CNC(=O)[C@H](Cc1ccc(O)cc1)NC(=O)c1coc(-c2ccccc2)n1)N[C@@H](Cc1ccccc1)C(=O)O | 65
O=C(CNC(=O)c1coc(-c2ccccc2)n1)NCC(=O)N[C@@H](Cc1cn(C(c2ccccc2)(c2ccccc2)c2ccccc2)cn1)C(=O)Nc1ccc(F)cc1F | 6
O=C(CNC(=O)[C@H](Cc1c[nH]cn1)NC(=O)OCc1ccccc1)N[C@@H](Cc1ccc(O)cc1)C(=O)O (Cbz-His-Gly-Tyr-OH) | 75
C[C@H](NC(=O)[C@@H](NC(=O)c1ccc(-c2ccccc2)cc1)[C@@H](C)O)C(=O)N[C@@H](CCC(=O)O)C(=O)OCCCCO | 101
O=C(/C=C/c1ccc(F)cc1)N[C@@H](CO)C(=O)N[C@@H](Cc1ccccc1)C(=O)N[C@@H](CO)C(=O)OCCCl | 84
CC#CCOC(=O)[C@H](Cc1ccccc1)NC(=O)[C@H](Cc1ccccc1)NC(=O)[C@H](CC(C)C)NC(=O)/C=C/c1ccccc1 | 61
O=C(/C=C/c1ccc(F)cc1)N[C@@H](CO)C(=O)N[C@@H](Cc1ccccc1)C(=O)N[C@@H](CO)C(=O)NC1CCCCC1 | 86
C[C@@H](O)[C@H](NC(=O)/C=C/c1ccccc1)C(=O)N[C@@H](Cc1ccccc1)C(=O)N[C@@H](CCC(N)=O)C(=O)OCCCl | 81
CC[C@H](C)[C@H](NC(=O)c1ccc(-c2ccccc2)cc1)C(=O)N[C@@H](C(=O)N[C@@H](CCC(N)=O)C(=O)OC)C(C)C | 94
O=C(CCc1ccc(F)cc1)N[C@@H](Cc1ccc(O)cc1)C(=O)NCC(=O)N[C@@H](Cc1ccc(O)cc1)C(=O)OCCCl | 50
COC(=O)[C@H](CCC(N)=O)NC(=O)[C@H](Cc1ccccc1)NC(=O)[C@H](CO)NC(=O)CCc1ccccc1 (Hydrocinnamoyl-Ser-Phe-Gln-OMe) | 76
NC(=O)CC[C@H](NC(=O)[C@H](Cc1ccccc1)NC(=O)[C@H](CO)NC(=O)CCc1ccccc1)C(=O)O (Hydrocinnamoyl-Ser-Phe-Gln-OH) | 102

Structure (SMILES) | inhibition [%]
CCCCCCCCCCCOc1ccc(C(=O)N[C@@H](Cc2ccc(O)cc2)C(=O)N[C@@H](Cc2ccc(O)cc2)C(=O)N[C@@H](Cc2ccc(O)cc2)C(=O)NCc2ccc(F)cc2F)cc1 | 99
O=C(CCc1ccccc1)N[C@@H](CO)C(=O)N[C@@H](Cc1ccccc1)C(=O)N[C@@H](CO)C(=O)Nc1ccccc1 (Hydrocinnamoyl-Ser-Phe-Ser-NHPh) | 89
O=C(CCc1ccccc1)N[C@@H](CO)C(=O)N[C@@H](Cc1ccccc1)C(=O)N[C@@H](CO)C(=O)Nc1ccc(F)cc1F | 96
Cc1ccc(C(=O)OC[C@H](NC(=O)CNC(=O)[C@H](COC(=O)c2ccc(C)nc2)NC(=O)c2coc(-c3ccccc3)n2)C(=O)O)cn1 | 100
C[C@@H](O)[C@H](NC(=O)/C=C/c1ccccc1)C(=O)N[C@@H](Cc1ccccc1)C(=O)N[C@@H](CCC(N)=O)C(=O)O | 83
CCCCCCCCCCC(=O)N[C@@H](Cc1c[nH]cn1)C(=O)N[C@@H](Cc1c[nH]cn1)C(=O)N[C@@H](Cc1ccc(O)cc1)C(=O)O (Undecanoyl-His-His-Tyr-OH) | 51
CCCCCCCCCCCOc1ccc(C(=O)N[C@@H](Cc2c[nH]cn2)C(=O)N[C@@H](Cc2ccc(O)cc2)C(=O)N[C@@H](Cc2ccccc2)C(=O)Nc2nccs2)cc1 | 76
O=C(CCNC(=O)[C@H](Cc1c[nH]cn1)NC(=O)OCc1ccccc1)N[C@@H](Cc1ccc(O)cc1)C(=O)NCCCn1ccnc1 | 88
CC[C@H](C)[C@H](NC(=O)/C=C/c1ccc(F)cc1)C(=O)N[C@@H](C)C(=O)N[C@@H](CCC(N)=O)C(=O)OC | 83
CCCCCCCCCCC(=O)N[C@@H](Cc1c[nH]cn1)C(=O)N[C@@H](Cc1ccccc1)C(=O)N[C@@H](Cc1ccc(O)cc1)C(=O)NOC(C)(C)C | 76
CC[C@H](C)[C@H](NC(=O)c1ccc(-c2ccccc2)cc1)C(=O)N[C@@H](C(=O)N[C@@H](CCC(N)=O)C(=O)NN)C(C)C | 84
NC(=O)CC[C@H](NC(=O)[C@H](Cc1ccccc1)NC(=O)CNC(=O)CCc1ccccc1)C(=O)NC1CCCCC1 | 50
CCCCCCCCCCC(=O)N[C@@H](Cc1ccc(O)cc1)C(=O)N[C@@H](Cc1c[nH]cn1)C(=O)N[C@@H](Cc1c[nH]cn1)C(N)=O (Undecanoyl-Tyr-His-His-NH2) | 79
O=C(CNC(=O)[C@H](Cc1c[nH]cn1)NC(=O)c1coc(-c2ccccc2)n1)N[C@@H](Cc1c[nH]c2ccccc12)C(=O)O | 69
O=C(N[C@@H](CO)C(=O)N[C@@H](Cc1ccccc1)C(=O)N[C@@H](CO)C(=O)Nc1ccc(F)cc1F)C(Br)C(Br)c1ccc(F)cc1 (some centres undefined) | 94
CCCCCCCCCCCOc1ccc(C(=O)N[C@@H](Cc2c[nH]cn2)C(=O)N[C@@H](Cc2ccc(O)cc2)C(=O)N[C@@H](Cc2ccccc2)C(=O)N(C)CCc2ccccn2)cc1 | 101
CCCCCCCCCCCOc1ccc(C(=O)N[C@@H](Cc2ccc(O)cc2)C(=O)N[C@@H](Cc2ccc(O)cc2)C(=O)N[C@@H](Cc2ccc(O)cc2)C(=O)NCC(O)CO)cc1 (some centres undefined) | 90
C=CCOC(=O)[C@H](Cc1c[nH]cn1)NC(=O)[C@H](Cc1ccccc1)NC(=O)CNC(=O)C1COC(c2ccccc2)=N1 (some centres undefined) | 106
O=C(N[C@@H](CO)C(=O)N[C@@H](Cc1ccccc1)C(=O)N[C@@H](CO)C(=O)O)C(Br)C(Br)c1ccc(F)cc1 (some centres undefined) | 92
